Measured values from article PMC9097201 (ACS Omega, 2022).
Where a SMILES comes first, the peptide text is derived from it. [ ]: non-standard residue; d: D form. Nle = CCCC[C@H](N)C(=O)O; Dab = NCC[C@H](N)C(=O)O

Assays:
[1] = system: human embryonic lungs (L132) cell lines; experiment: Cell viability; type: cell-based; details: L132 cells, 100 μM peptide, 4 h, absorbance 570 nm, triplicate
[2] = system: trypsin, chymotrypsin, and proteinase K; experiment: Proteolytic stability assay; type: in vitro ADME; details: reaction mixture post-incubation with enzyme cocktail, ESI-MS positive mode
In short: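 Test compound (10 mM) was incubated with a 1:1:1 trypsin/chymotrypsin/proteinase K mixture (0.3 mg/mL) at 37 °C for 0–6 h. Enzymes were inactivated with an equal volume of acetonitrile containing 1% TFA for 15 min at 4 °C. The post-incubation reaction mixture was analysed by ESI-MS for intact peptide.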

In the case of `CCCC[C@H](NC(=O)[C@H](CCN)NC(=O)[C@H](CCN)NC(=O)[C@H](CCCC)NC(=O)[C@H](Cc1c[nH]c2ccccc12)NC(=O)[C@H](CCN)NC(=O)[C@@H](N)CCCC)C(N)=O` [P36, Nle-Dab-Trp-Nle-Dab-Dab-Nle-CONH2] (H-[Nle][Dab]W[Nle][Dab][Dab][Nle]-NH2), the “cell viability (MTT)” value [1] was about 90% and the “chemical integrity after protease incubation (ESI-MS)” value [2] was “contained only intact P36”.
